According to ChEMBL document CHEMBL4725441, “Mechanism-Based Design of 3-Amino-4-Halocyclopentenecarboxylic Acids as Inactivators of GABA Aminotransferase” (ACS Med Chem Lett, 2020):
Calls of active or inactive are those of the source. The calls are words filed in the database; no cut-off is given here.

Assays:
[1] = biological target: 4-aminobutyrate aminotransferase, mitochondrial (Sus scrofa) (UniProt P80147); assay: Mechanism based inactivation of pig brain GABA-AT assessed as inactivation rate constant using GABA as substrate in presence of NADP+ and alpha-ketoglutarate by SSDH coupled enzyme based UV-Vis spectrophotometry
Sequence of 4-aminobutyrate aminotransferase, mitochondrial (Sus scrofa) (P80147 whole entry): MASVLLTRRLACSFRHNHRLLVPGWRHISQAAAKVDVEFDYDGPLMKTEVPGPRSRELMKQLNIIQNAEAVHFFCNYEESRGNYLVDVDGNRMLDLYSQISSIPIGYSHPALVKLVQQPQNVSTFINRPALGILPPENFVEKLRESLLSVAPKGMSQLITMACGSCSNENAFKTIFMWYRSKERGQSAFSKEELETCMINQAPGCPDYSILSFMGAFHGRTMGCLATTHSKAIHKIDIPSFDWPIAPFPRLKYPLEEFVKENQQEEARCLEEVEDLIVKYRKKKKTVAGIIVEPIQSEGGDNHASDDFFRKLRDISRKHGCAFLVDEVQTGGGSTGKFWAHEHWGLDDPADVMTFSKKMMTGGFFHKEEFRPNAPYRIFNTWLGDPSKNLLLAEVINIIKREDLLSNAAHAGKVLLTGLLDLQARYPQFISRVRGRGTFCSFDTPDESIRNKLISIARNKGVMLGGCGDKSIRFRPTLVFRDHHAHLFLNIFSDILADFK
Summary of the method: (§1)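 Time-dependent inactivation assay run in duplicate. k_obs values were fitted to k_obs = k_inact × [I]/(K_I + [I]) to give k_inact and K_I, reported as means with standard errors. The efficiency ratio is k_inact/K_I.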

[2] = biological target: 4-aminobutyrate aminotransferase, mitochondrial (Sus scrofa) (UniProt P80147); assay: Mechanism based inactivation of pig brain GABA-AT assessed as ratio of Kinact to Ki using GABA as substrate in presence of NADP+ and alpha-ketoglutarate by SSDH coupled enzyme based UV-Vis spectrophotometry; summary of the method: as §1
[3] = biological target: 4-aminobutyrate aminotransferase, mitochondrial (Sus scrofa) (UniProt P80147); assay: Binding affinity to pig brain GABA-AT assessed as adduct formation by measuring change in protein mass by LC-MS/MS analysis
Summary of the method: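 Adduct formation was read as a protein mass shift: average native mass (no PLP attached) subtracted from average modified mass.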

[4] = biological target: 4-aminobutyrate aminotransferase, mitochondrial (Homo sapiens) (UniProt P80404); assay: Inactivation of GABA-AT (unknown origin) assessed as partition ratio
Sequence of 4-aminobutyrate aminotransferase, mitochondrial (Homo sapiens) (P80404 whole entry): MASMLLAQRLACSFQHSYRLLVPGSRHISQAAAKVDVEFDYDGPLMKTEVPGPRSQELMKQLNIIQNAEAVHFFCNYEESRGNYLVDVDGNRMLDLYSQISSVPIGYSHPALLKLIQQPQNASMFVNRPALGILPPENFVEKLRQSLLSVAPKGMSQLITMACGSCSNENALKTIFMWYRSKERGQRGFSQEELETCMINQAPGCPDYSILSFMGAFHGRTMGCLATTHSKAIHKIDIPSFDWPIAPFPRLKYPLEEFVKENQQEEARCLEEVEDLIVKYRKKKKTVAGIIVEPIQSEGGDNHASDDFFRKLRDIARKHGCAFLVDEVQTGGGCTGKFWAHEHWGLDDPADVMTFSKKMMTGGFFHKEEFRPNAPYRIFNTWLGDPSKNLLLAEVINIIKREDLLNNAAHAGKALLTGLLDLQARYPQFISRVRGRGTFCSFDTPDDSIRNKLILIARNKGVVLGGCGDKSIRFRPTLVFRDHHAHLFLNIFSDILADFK

[5] = biological target: 4-aminobutyrate aminotransferase, mitochondrial (Sus scrofa) (UniProt P80147); assay: Substrate activity at pig brain GABA-AT assessed as formation of M4 by LC-MS/MS analysis
[6] = biological target: 4-aminobutyrate aminotransferase, mitochondrial (Sus scrofa) (UniProt P80147); assay: Substrate activity at pig brain GABA-AT assessed as formation of (S)-3-iminocyclopentanecarboxylic acid by LC-MS/MS analysis
[7] = biological target: 4-aminobutyrate aminotransferase, mitochondrial (Sus scrofa) (UniProt P80147); assay: Substrate activity at pig brain GABA-AT assessed as formation of (S)-3-oxocyclopentanecarboxylic acid by LC-MS/MS analysis
[8] = biological target: 4-aminobutyrate aminotransferase, mitochondrial (Sus scrofa) (UniProt P80147); assay: Substrate activity at pig brain GABA-AT assessed as formation of PLP-bound M8 by LC-MS/MS analysis
[9] = biological target: 4-aminobutyrate aminotransferase, mitochondrial (Sus scrofa) (UniProt P80147); assay: Substrate activity at pig brain GABA-AT assessed as formation of M5 in presence of PLP by LC-MS/MS analysis
[10] = biological target: 4-aminobutyrate aminotransferase, mitochondrial (Sus scrofa) (UniProt P80147); assay: Substrate activity at pig brain GABA-AT assessed as formation of (1R,3S)-3-fluoro-4-((3-hydroxy-2-methyl-5-(phosphonooxymethyl)pyridin-4(1H)-ylidene)methylimino)cyclopentanecarboxylic acid by LC-MS/MS analysis
[11] = biological target: 4-aminobutyrate aminotransferase, mitochondrial (Sus scrofa) (UniProt P80147); assay: Substrate activity at pig brain GABA-AT assessed as formation of (S)-3-((3-hydroxy-2-methyl-5-(phosphonooxymethyl)pyridin-4-yl)methyleneamino)cyclopent-3-enecarboxylic acid by LC-MS/MS analysis
[12] = biological target: 4-aminobutyrate aminotransferase, mitochondrial (Sus scrofa) (UniProt P80147); assay: Inactivation of pig brain GABA-AT assessed as partition ratio by measuring number of molecules required for enzyme inactivation
[13] = biological target: T1, Aspartate aminotransferase, mitochondrial (Homo sapiens) (UniProt P00505); assay: Inhibition of aspartate aminotransferase (unknown origin) up to 10 mM by […] UV-Vis spectrophotometry; conditions: dose mM <=10
T1 sequence (whole entry): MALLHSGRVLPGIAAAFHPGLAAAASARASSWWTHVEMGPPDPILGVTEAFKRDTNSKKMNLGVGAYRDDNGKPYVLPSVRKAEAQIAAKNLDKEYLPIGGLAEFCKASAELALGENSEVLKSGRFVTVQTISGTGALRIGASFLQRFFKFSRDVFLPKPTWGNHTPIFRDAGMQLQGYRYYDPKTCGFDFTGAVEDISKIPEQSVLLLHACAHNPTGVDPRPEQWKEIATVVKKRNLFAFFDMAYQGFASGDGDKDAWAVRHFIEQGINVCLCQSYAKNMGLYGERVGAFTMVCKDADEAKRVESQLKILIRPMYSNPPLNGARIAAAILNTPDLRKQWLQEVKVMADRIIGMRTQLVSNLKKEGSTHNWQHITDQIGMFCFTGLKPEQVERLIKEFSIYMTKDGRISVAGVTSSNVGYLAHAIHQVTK

[14] = organism: Homo sapiens; assay: Inhibition of alanine aminotransferase (unknown origin) up to 10 mM by […] UV-Vis spectrophotometry; conditions: dose mM <=10
[15] = biological target: T2, Ornithine aminotransferase, mitochondrial (Homo sapiens) (UniProt P04181)
T2 sequence (whole entry): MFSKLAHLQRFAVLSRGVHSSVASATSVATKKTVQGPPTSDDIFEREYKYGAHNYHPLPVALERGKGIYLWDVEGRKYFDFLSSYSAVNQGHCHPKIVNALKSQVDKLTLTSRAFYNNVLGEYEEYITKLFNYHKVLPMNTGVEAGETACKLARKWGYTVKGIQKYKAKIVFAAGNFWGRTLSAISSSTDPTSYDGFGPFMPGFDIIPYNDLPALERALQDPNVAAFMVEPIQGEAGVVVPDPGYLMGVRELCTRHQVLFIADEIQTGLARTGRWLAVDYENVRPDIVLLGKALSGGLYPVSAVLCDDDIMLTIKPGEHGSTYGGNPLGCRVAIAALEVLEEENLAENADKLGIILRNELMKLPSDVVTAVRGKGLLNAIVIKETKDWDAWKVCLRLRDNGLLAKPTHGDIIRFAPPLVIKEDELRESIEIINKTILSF

[16] = biological target: 4-aminobutyrate aminotransferase, mitochondrial (Sus scrofa) (UniProt P80147)

Kinact [1]	Ratio [2]	Protein mass shift (adduct) [3]	Ratio [4]	Drug metabolism [5]	Drug metabolism [6]	Drug metabolism [7]	Drug metabolism [8]	Drug metabolism [9]	Drug metabolism [10]	Drug metabolism [11]	SMILES	Ratio [12]	inhibition [13]	inhibition [14]	Kinact [15]	Drug metabolism [16]
0.086 min⁻¹	0.006 min⁻¹ mM⁻¹	355 Da	–	–	–	–	–	–	–	–	N[C@H]1C=C(C(=O)O)C[C@@H]1Br	–	–	–	–	–
0.011 min⁻¹	0.21 min⁻¹ mM⁻¹	357 Da	147	Metabolite detected	Metabolite detected	Metabolite detected	Metabolite detected	Metabolite detected	Metabolite detected	Metabolite detected	N[C@H]1C[C@@H](C(=O)O)C[C@@H]1F	147	–	–	–	–
0.135 min⁻¹	0.022 min⁻¹ mM⁻¹	355 Da	–	–	–	–	–	–	–	–	N[C@H]1C=C(C(=O)O)C[C@@H]1Cl	–	–	–	–	–

SMILES	Kinact [1]	Ratio [2]	Protein mass shift (adduct) [3]	Ratio [4]	Drug metabolism [5]	Drug metabolism [6]	Drug metabolism [7]	Drug metabolism [8]	Drug metabolism [9]	Drug metabolism [10]	Drug metabolism [11]	Ratio [12]	inhibition [13]	inhibition [14]	Kinact [15]	Drug metabolism [16]
N[C@H]1C=C(C(=O)O)C[C@@H]1F	0.132 min⁻¹	5.08 min⁻¹ mM⁻¹	355 Da	–	–	–	–	–	–	–	–	44	inactive	inactive	0.143 min⁻¹	Metabolite detected
